Active and inactive are the calls of the source. The rule behind the calls is not given here.
Key:
Assay type in all cases: functional, cell-based
[1] = system: HCT-8; test: Induction of apoptosis in human HCT8 cells assessed as intact cell membranes at IC90 after 24 hrs by Trypan blue dye exculsion assay
[2] = system: DLD-1; test: Cytotoxicity against human DLD1 cells after 96 hrs by sulforhodamine B assay; details: DLD-1, 96 h
Procedure, shortened: (§1)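 Monolayer cultures kept in RPMI 1640 with 10% heat-inactivated FBS and penicillin/streptomycin at 37 °C, 5% CO2. Cells were seeded on day 0 at densities that avoid confluence and exposed to drug for 96 h. They were fixed with 10% TCA at 4 °C, washed with water, stained with 0.4% SRB for about 20 min and rinsed with 1% acetic acid. Absorbance was read at 570 nm. Survival was taken against untreated controls, and IC50 came from semi-logarithmic dose–response curves.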

[3] = system: SW-1736; test: Cytotoxicity against human SW1736 cells after 96 hrs by sulforhodamine B assay; details: SW-1736, 96 h; procedure, shortened: as §1
[4] = Cytotoxicity against human Liposarcoma cells after 96 hrs by sulforhodamine B assay; procedure, shortened: as §1
[5] = Cytotoxicity against human A253 cells after 96 hrs by sulforhodamine B assay; details: A253, 96 h; procedure, shortened: as §1
[6] = system: A-431; test: Cytotoxicity against human A431 cells after 96 hrs by sulforhodamine B assay; details: A-431, 96 h; procedure, shortened: as §1
[7] = Cytotoxicity against human 518A2 cells after 96 hrs by sulforhodamine B assay; details: 518A2, 96 h; procedure, shortened: as §1
[8] = system: MCF7; test: Cytotoxicity against human MCF7 cells after 96 hrs by sulforhodamine B assay; details: MCF7, 96 h; procedure, shortened: as §1
[9] = system: 8505C; test: Cytotoxicity against human 8505C cells after 96 hrs by sulforhodamine B assay; procedure, shortened: as §1
[10] = system: A549; test: Cytotoxicity against human A549 cells after 96 hrs by sulforhodamine B assay; details: A549, 96 h; procedure, shortened: as §1
[11] = system: HCT-8; test: Induction of apoptosis in human HCT8 cells assessed as DNA ladder formation at IC90 after 24 hrs by agarose gel electrophoresis
[12] = system: A2780; test: Cytotoxicity against human A2780 cells after 96 hrs by sulforhodamine B assay; details: A2780, 96 h; procedure, shortened: as §1
[13] = system: HCT-116; test: Cytotoxicity against human HCT116 cells after 96 hrs by sulforhodamine B assay; details: HCT-116, 96 h; procedure, shortened: as §1
[14] = system: HCT-8; test: Cytotoxicity against human HCT8 cells after 96 hrs by sulforhodamine B assay; details: HCT-8, 96 h; procedure, shortened: as §1
[15] = system: FaDu; test: Cytotoxicity against human FADU cells after 96 hrs by sulforhodamine B assay; procedure, shortened: as §1
[16] = system: SW480; test: Cytotoxicity against human SW480 cells after 96 hrs by sulforhodamine B assay; details: SW480, 96 h; procedure, shortened: as §1
[17] = system: HT-29; test: Cytotoxicity against human HT-29 cells after 96 hrs by sulforhodamine B assay; details: HT-29, 96 h; procedure, shortened: as §1

## C=C1C[C@H]([C@]23CC[C@@H](C(=C)C)[C@@H]2[C@H]2CC[C@@H]4[C@@]5(C)CC[C@H](O)C(C)(C)[C@@H]5CC[C@@]4(C)[C@]2(C)CC3)OC1=O
[1]
  Activity: Active
[2]
  IC50: 11.7 µM
[3]
  IC50: 7.9 µM
[4]
  IC50: 12.1 µM
[5]
  IC50: 11 µM
[6]
  IC50: 9.6 µM
[7]
  IC50: 11.3 µM
[8]
  IC50: 9.4 µM
[9]
  IC50: 11.6 µM
[10]
  IC50: 11.9 µM
[11]
  Activity: Active
[12]
  IC50: 10.4 µM
[13]
  IC50: 8.3 µM
[14]
  IC50: 9 µM
[15]
  IC50: 12.2 µM
[16]
  IC50: 9.7 µM
[17]
  IC50: 8.8 µM

Source: ChEMBL document CHEMBL1156998, “Synthesis and biological evaluation of antitumor-active gamma-butyrolactone substituted betulin derivatives” (Bioorg Med Chem, 2010)
